How the values were obtained:
Hygroscopicity test = type: physicochemical; settings: for percentage weight gain on the first day: 298 K, relative humidity 90 ± 5%; for hygroscopicity class (Chinese Pharmacopoeia): by weight gain
mice = settings: cited from earlier work
[1] = Intrinsic dissolution rate in pure water; type: physicochemical; settings: 310 K, 100 rpm
S. aureus = assay: Antibacterial activity; type: cell-based, Staphylococcus aureus; settings: Figure 9, trimethoprim vs compound 1 vs 5-fluorouracil
Procedure, shortened: (§1)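 Two-fold broth microdilution at ten concentrations (32, 16, 8, 4, 2, 1, 0.5, 0.25, 0.125, 0.0625 μg/mL) of test compound with bacterial suspension in medium. Medium-only and bacteria-plus-medium controls were included. Plates were incubated at 310 K for 24 h, and OD600 gave the MIC.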

[2] = system: lung cancer cells (H1299); assay: In vitro anticancer activity, MTT assay; type: cell-based, human; settings: MTT, 24, 48, 72 h, dose-dependent
Procedure, shortened: (§2)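 Cells were grown in DMEM with 10% FBS, 1% penicillin and 1% streptomycin at 37 °C, 5% CO2, and used in log phase (85–95% confluent). They were seeded at 3 × 10^5 cells/mL, grown 24 h, then exposed to a range of test compound concentrations for 24, 48 or 72 h, with a positive control. MTT (5 mg/mL stock) was added for 4 h at 37 °C. Formazan was dissolved in DMSO and read at 490 nm after 10 min shaking, with blank-well correction.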

[3] = system: human colon cancer cells (SW480); assay: In vitro anticancer activity, MTT assay; type: cell-based; settings: SW480 (human rectal cancer cells), MTT, 24, 48, 72 h, dose-dependent
Procedure, shortened: as §2

P. aeruginosa = assay: Antibacterial activity; type: cell-based, Pseudomonas aeruginosa; settings: Figure 9, trimethoprim vs compound 1 vs 5-fluorouracil
Procedure, shortened: as §1

S. pneumoniae = assay: Antibacterial activity; type: cell-based, Streptococcus pneumoniae; settings: Figure 9, trimethoprim vs compound 1 vs 5-fluorouracil
Procedure, shortened: as §1

[4] = system: breast cancer cells (MDA-MB-231); assay: In vitro anticancer activity, MTT assay; type: cell-based, human; settings: MDA-MB-231 breast cancer cells, MTT, 24, 48, 72 h, dose-dependent
Procedure, shortened: as §2

S. dysenteriae = assay: Antibacterial activity; type: cell-based, Shigella dysenteriae; settings: Figure 9, trimethoprim vs compound 1 vs 5-fluorouracil
Procedure, shortened: as §1

Compound	percentage weight gain on the first day (Hygroscopicity test) [%]	hygroscopicity class (Chinese Pharmacopoeia) (Hygroscopicity test)	oral LD50 (mice) [mg/kg]	IDR (intrinsic dissolution rate) [1] [mg cm^–2 min^–1]	antibacterial activity, comparison in words (S. aureus)	inhibition effect on cancer cells [2]	inhibition effect on cancer cells [3]	antibacterial activity, comparison in words (P. aeruginosa)	antibacterial activity, comparison in words (S. pneumoniae)	inhibition effect on cancer cells [4]	antibacterial activity, comparison in words (S. dysenteriae)
COc1cc(Cc2cnc(N)nc2N)cc(OC)c1OC [trimethoprim]	0.20	slightly hygroscopic (slightly hygroscopic ≥ 0.2%)	> 5300	0.039	greater than that of compound 1						
O=c1[nH]cc(F)c(=O)[nH]1 [5-fluorouracil]	0.19	slightly hygroscopic (slightly hygroscopic ≥ 0.2%)	220		the greatest	significant inhibition effect	significant inhibition effect	the greatest	the greatest	significant inhibition effect	the greatest

Source: paper PMC10286293 (ACS Omega, 2023)
